Results published in ChEMBL document CHEMBL3232989, “First identification of boronic species as novel potential inhibitors of the Staphylococcus aureus NorA efflux pump” (J Med Chem, 2014).
Values after ≈ are worked out from the molar mass of the structure shown.

Assays:
[1] = test system: Staphylococcus aureus; test: Toxicity in fluoroquinolone-resistant Staphylococcus aureus 1199B expressing NorA after 24 hrs by microdilution method; format: organism-based; conditions: in vitro
Procedure, shortened: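 Broth microdilution in Mueller–Hinton broth, 10^6 CFU/mL per well from an 18 h 37 °C culture. Compounds come from 10 mg/mL DMSO stocks as 2-fold serial dilutions, top 128 mg/L. Plates run 24 h at 37 °C and are read at 620 nm and visually. MIC is the lowest concentration with complete growth inhibition. Duplicates; 2-fold variance accepted.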

[2] = test system: Staphylococcus aureus; test: Toxicity in Staphylococcus aureus ATCC 25923 after 24 hrs by microdilution method; format: organism-based
Procedure, shortened: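 Mueller–Hinton broth microdilution; inoculum from frozen culture grown 18 h at 37 °C, 10^6 CFU/mL per well. Compounds (10 mg/mL DMSO stock) in 2-fold serial dilutions, highest 128 mg/L, first screened at 100 μg/mL. MIC = complete growth inhibition after 24 h at 37 °C, read at 620 nm and visually; duplicate; ampicillin control.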

[3] = biological target: T1, Quinolone resistance protein NorA (Staphylococcus aureus) (UniProt P0A0J7); test: Inhibition of NorA in fluoroquinolone-resistant Staphylococcus aureus 1199B assessed as potentiation of 4 ug/ml of ciprofloxacin MIC at 100 ug/ml after 24 hrs by microdilution method
T1 sequence (whole entry): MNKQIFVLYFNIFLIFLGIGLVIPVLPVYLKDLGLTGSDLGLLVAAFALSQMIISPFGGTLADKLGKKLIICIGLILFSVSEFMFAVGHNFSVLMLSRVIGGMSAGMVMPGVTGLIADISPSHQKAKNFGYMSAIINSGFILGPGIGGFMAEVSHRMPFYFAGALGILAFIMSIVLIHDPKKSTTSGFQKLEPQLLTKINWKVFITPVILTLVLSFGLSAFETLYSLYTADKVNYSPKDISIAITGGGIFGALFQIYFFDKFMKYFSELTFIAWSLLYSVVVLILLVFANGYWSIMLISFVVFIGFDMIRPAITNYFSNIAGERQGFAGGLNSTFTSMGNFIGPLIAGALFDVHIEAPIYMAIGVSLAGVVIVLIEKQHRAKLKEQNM
Procedure, shortened: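 Combination with ciprofloxacin 4 μg/mL (MIC/4) against SA-1199B in MH broth microdilution, 10^6 CFU/mL, 24 h at 37 °C, read at 620 nm and visually. Compounds are first screened at 100 μg/mL; actives are 2-fold serially diluted. MMC4 is the lowest inhibitor concentration giving antibacterial activity with subinhibitory ciprofloxacin. Duplicates.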

[4] = test system: Staphylococcus aureus; test: Toxicity in fluoroquinolone-resistant Staphylococcus aureus 1199B expressing NorA at 100 ug/ml after 24 hrs by microdilution method; format: organism-based
Procedure, shortened: (§1)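 Single-point screen at 100 μg/mL of compound alone in MH broth microdilution, 10^6 CFU/mL, 24 h at 37 °C. Growth is read at 620 nm and visually, giving percent growth inhibition. Compounds inhibiting more than 90% then go to MIC determination. Duplicates.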

[5] = test system: Staphylococcus aureus; test: Toxicity in Staphylococcus aureus ATCC 25923 at 100 ug/ml after 24 hrs by microdilution method; format: organism-based; procedure, shortened: as §1

| Structure (SMILES) | MIC [1] | MIC [2] | Activity [3] [µg/mL] | growth inhibition (GI) [4] [%] | growth inhibition (GI) [5] [%] |
| --- | --- | --- | --- | --- | --- |
| O=C(O)c1ccccc1Br | > 128 µg/mL | >= 64 ug ml-1 | > 128 | – | – |
| O=C(O)c1ccc2ccccc2c1 [BETA-NAPHTOIC ACID] | > 128 µg/mL | >= 64 ug ml-1 | > 128 | – | – |
| Oc1ccccc1Cl [2-CHLOROPHENOL] | > 128 µg/mL | >= 64 ug ml-1 | 128 | – | – |
| O=C(O)c1cnc2ccccc2c1 | > 128 µg/mL | >= 64 ug ml-1 | 32 | – | – |
| O=Cc1cnc2ccccc2c1 | > 128 µg/mL | >= 64 ug ml-1 | > 128 | – | – |
| O=Cc1ccc2ccccc2c1 [2-NAPHTHALDEHYDE] | > 128 µg/mL | >= 64 ug ml-1 | 64 | – | – |
| Cc1cccc(O)c1Cl | > 128 µg/mL | >= 64 ug ml-1 | 64 | – | – |
| O=C(O)c1ccccc1Cl | 128 µg/mL (≈ 818 µM) | >= 64 ug ml-1 | 64 | – | – |
| Cc1cccc(C(=O)O)c1Cl | > 128 µg/mL | >= 64 ug ml-1 | > 128 | – | – |
| O=C(O)c1ccc(Br)nc1 | > 128 µg/mL | >= 64 ug ml-1 | > 128 | – | – |
| O=Cc1ccccc1Cl | > 128 µg/mL | >= 64 ug ml-1 | > 128 | – | – |
| Oc1ccc(Cl)nc1 | > 128 µg/mL | >= 64 ug ml-1 | > 128 | – | – |
| O=C(O)c1ccc(Cl)nc1 [6-CHLORONICOTINIC ACID] | > 128 µg/mL | >= 64 ug ml-1 | > 128 | – | – |
| O=C(O)c1ccccc1 [BENZOIC ACID] | > 128 µg/mL | >= 64 ug ml-1 | > 128 | – | – |
| Oc1ccccc1Br | > 128 µg/mL | >= 64 ug ml-1 | 128 | – | – |
| OCc1ccc(OCc2ccccc2)nc1 | >= 128 ug ml-1 | – | > 34 | – | – |
| O=Cc1cccnc1 [NICOTINALDEHYDE] | > 128 µg/mL | >= 64 ug ml-1 | > 128 | – | – |
| O=Cc1ccccc1 [BENZALDEHYDE] | > 128 µg/mL | >= 64 ug ml-1 | > 128 | – | – |
| COc1ccc(B(O)O)cc1 | > 128 µg/mL | – | 64 | – | – |
| CC(C)(O)C(C)(C)OB(OC(C)(C)C(C)(C)O)c1ccnc(Cl)c1Cl | – | >= 64 ug ml-1 | 32 | < 90 | < 90 |
| O=C(O)c1ccc(B(O)O)cc1 | – | >= 64 ug ml-1 | > 128 | < 90 | < 90 |
| N#Cc1ncccc1B(O)O | – | >= 64 ug ml-1 | > 128 | < 90 | < 90 |
| CC(C)(O)C(C)(C)OB(OC(C)(C)C(C)(C)O)c1cc(Br)cnc1Cl | – | >= 64 ug ml-1 | 128 | < 90 | < 90 |

| Structure (SMILES) | MIC [1] | MIC [2] | Activity [3] [µg/mL] | growth inhibition (GI) [4] [%] | growth inhibition (GI) [5] [%] |
| --- | --- | --- | --- | --- | --- |
| CC(C)(O)C(C)(C)OB(OC(C)(C)C(C)(C)O)c1cccnc1F | – | >= 64 ug ml-1 | > 128 | < 90 | < 90 |
| F[B-](F)(F)c1cccnc1.[K+] | – | >= 64 ug ml-1 | > 128 | < 90 | < 90 |
| CC(C)Nc1ccc(B(O)O)cc1 | – | >= 64 ug ml-1 | 64 | < 90 | < 90 |
| OB(O)c1ccnc(F)c1 | – | >= 64 ug ml-1 | > 128 | < 90 | < 90 |
| CSc1ncccc1B(O)O | – | >= 64 ug ml-1 | > 128 | < 90 | < 90 |
| CC1(C)OB(c2ccc3c(cnn3COCC[Si](C)(C)C)c2)OC1(C)C | – | >= 64 ug ml-1 | 16 | < 90 | < 90 |
| CC(C)(O)C(C)(C)OB(OC(C)(C)C(C)(C)O)c1ccncc1Br | – | >= 64 ug ml-1 | > 128 | < 90 | < 90 |
| CC(C)(O)C(C)(C)OB(OC(C)(C)C(C)(C)O)c1ccnc(Cl)c1C#N | – | >= 64 ug ml-1 | > 128 | < 90 | < 90 |
| COc1ncccc1B(O)O | – | >= 64 ug ml-1 | 16 | < 90 | < 90 |
| CC(C)[Si](Oc1ncc(B2OC(C)(C)C(C)(C)O2)o1)(C(C)C)C(C)C | – | >= 64 ug ml-1 | > 128 | < 90 | < 90 |
| CC(C)(C)OC(=O)n1ncc2cc(B3OC(C)(C)C(C)(C)O3)ccc21 | – | >= 64 ug ml-1 | > 128 | < 90 | < 90 |
| CC(C)(O)C(C)(C)OB(OC(C)(C)C(C)(C)O)c1ccncc1Cl | – | >= 64 ug ml-1 | > 128 | < 90 | < 90 |
| OB(O)c1ccccc1-c1ccccc1 | – | >= 64 ug ml-1 | > 128 | < 90 | < 90 |
| CC(=O)n1nc(C)c2cc(B3OC(C)(C)C(C)(C)O3)ccc21 | – | >= 64 ug ml-1 | 128 | < 90 | < 90 |
| CC(C)(O)C(C)(C)OB(OC(C)(C)C(C)(C)O)c1ccnc(Cl)c1 | – | >= 64 ug ml-1 | 128 | < 90 | < 90 |
| CC(C)(O)C(C)(C)OB(OC(C)(C)C(C)(C)O)c1ccc(OCc2ccccc2)nc1 | – | >= 64 ug ml-1 | 64 | < 90 | < 90 |
| OB(O)c1ccnc(Cl)c1Cl | – | >= 64 ug ml-1 | 32 | < 90 | < 90 |
| OB(O)c1ccc(Oc2cccnc2)nc1 | – | >= 64 ug ml-1 | > 128 | < 90 | < 90 |
| OB(O)c1ccnc(Cl)c1 | – | >= 64 ug ml-1 | > 128 | < 90 | < 90 |
| OB(O)c1cc(Cl)ncc1Cl | – | >= 64 ug ml-1 | 64 | < 90 | < 90 |
| CSc1ncccc1B(OC(C)(C)C(C)(C)O)OC(C)(C)C(C)(C)O | – | >= 64 ug ml-1 | > 128 | < 90 | < 90 |
| OB(O)c1cncc(Oc2cncc(Cl)c2)c1 | – | >= 64 ug ml-1 | 16 | < 90 | < 90 |
| OB(O)c1ccc2[nH]ncc2c1 | – | >= 64 ug ml-1 | 32 | < 90 | < 90 |
